For test [1], the system named is wt and mutant (αS589) ENaC channels. The test can be described thus: Block of ionic currents by 100 μM amiloride. In kind it is cell-based, rat. The procedure, abridged:
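Oocytes were co-injected with rat αβγ ENaC cRNAs (100 nl, 100 ng/μl total, equal amounts of each subunit) and recorded by two-electrode voltage clamp 16–48 h later. Amiloride-sensitive current was taken as the difference between currents with and without 100 μM amiloride in the bath.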

For a further test, the target named is T1, αS589H ENaC mutant (Rattus norvegicus, UniProt P37089+P37090+P37091, S589H).
T1 sequence (P37089 1-698 S589H): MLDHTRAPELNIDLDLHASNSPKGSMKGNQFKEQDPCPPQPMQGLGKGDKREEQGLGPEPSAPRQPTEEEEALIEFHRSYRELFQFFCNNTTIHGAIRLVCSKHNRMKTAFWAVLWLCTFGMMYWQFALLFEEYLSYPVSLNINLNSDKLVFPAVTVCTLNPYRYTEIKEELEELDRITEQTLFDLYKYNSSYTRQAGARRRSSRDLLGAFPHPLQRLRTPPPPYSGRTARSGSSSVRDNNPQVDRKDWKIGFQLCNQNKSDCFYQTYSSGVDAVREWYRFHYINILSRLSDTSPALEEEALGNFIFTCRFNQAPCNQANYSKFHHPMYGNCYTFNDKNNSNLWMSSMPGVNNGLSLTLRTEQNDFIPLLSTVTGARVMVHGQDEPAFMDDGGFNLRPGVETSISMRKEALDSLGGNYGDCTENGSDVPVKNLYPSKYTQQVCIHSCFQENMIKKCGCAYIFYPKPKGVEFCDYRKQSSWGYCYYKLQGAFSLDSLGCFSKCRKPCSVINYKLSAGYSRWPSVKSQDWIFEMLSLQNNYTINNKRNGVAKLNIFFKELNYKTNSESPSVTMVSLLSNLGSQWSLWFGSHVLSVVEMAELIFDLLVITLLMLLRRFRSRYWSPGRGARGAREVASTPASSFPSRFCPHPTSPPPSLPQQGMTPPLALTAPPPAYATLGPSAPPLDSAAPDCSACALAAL
T1 sequence (P37090 1-638): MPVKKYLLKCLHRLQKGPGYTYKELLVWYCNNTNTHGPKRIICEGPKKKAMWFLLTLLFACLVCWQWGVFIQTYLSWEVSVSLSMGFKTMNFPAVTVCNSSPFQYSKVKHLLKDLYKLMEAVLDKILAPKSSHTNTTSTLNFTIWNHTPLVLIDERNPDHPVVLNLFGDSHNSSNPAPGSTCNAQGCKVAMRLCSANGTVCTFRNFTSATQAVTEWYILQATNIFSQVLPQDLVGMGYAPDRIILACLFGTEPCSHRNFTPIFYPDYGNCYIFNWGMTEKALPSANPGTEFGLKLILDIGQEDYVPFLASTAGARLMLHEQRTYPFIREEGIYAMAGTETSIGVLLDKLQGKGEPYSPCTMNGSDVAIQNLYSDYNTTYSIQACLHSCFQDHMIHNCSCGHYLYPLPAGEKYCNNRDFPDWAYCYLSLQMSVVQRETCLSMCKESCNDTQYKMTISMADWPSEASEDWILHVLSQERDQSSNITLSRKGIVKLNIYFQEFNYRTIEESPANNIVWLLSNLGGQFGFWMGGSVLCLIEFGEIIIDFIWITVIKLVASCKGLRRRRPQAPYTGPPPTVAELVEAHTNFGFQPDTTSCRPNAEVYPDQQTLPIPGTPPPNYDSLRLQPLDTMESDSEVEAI
T1 sequence (P37091 1-650): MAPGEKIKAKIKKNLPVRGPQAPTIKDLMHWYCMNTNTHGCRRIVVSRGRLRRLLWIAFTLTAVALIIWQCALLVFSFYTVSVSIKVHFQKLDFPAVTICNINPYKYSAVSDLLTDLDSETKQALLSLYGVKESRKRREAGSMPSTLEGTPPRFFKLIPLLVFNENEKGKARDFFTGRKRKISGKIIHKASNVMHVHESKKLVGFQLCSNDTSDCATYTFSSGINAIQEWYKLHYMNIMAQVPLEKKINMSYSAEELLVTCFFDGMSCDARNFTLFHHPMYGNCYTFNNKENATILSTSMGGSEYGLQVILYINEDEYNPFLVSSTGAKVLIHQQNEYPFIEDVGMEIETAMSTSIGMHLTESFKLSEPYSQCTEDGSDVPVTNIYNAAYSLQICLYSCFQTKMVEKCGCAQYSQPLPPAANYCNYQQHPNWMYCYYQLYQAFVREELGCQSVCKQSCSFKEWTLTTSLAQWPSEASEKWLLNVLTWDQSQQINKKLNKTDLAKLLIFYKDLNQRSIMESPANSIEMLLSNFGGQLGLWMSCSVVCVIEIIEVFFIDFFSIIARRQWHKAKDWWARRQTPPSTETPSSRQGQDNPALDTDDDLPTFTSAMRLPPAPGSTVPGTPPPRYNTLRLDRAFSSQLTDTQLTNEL
It counts as cell-based. The procedure, abridged: (§1)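 Stage V–VI Xenopus oocytes were pressure-injected with 100 nl of equal amounts of rat α, β and γ ENaC cRNAs (mutations in α only), 100 ng/μl total. Two-electrode voltage clamp was done 16–48 h post-injection. For other permeant cations, Na+ was replaced at the same concentration.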

The test system of test [2] is ENaC mutants of α (S583), β (G525) or γ subunit (G537). The following applies: mutations of α S583, β G525 or γ G537; ref Schild et al. 1997; cited from earlier work.
In the next test the target is T2, αE598A ENaC mutant (Rattus norvegicus, UniProt P37089+P37090+P37091, E598A).
T2 sequence (P37089 1-698 E598A): T1 sequence (P37089 1-698 S589H) with H589S, E598A
T2 sequence (P37090 1-638): T1 sequence (P37090 1-638)
T2 sequence (P37091 1-650): T1 sequence (P37091 1-650)
In words: Amiloride block of αE598A mutant. In kind it is cell-based.

The next test concerns the target T3, αS589D ENaC mutant (Rattus norvegicus, UniProt P37089+P37090+P37091, S589D).
T3 sequence (P37089 1-698 S589D): T1 sequence (P37089 1-698 S589H) with H589D
T3 sequence (P37090 1-638): T1 sequence (P37090 1-638)
T3 sequence (P37091 1-650): T1 sequence (P37091 1-650)
It counts as cell-based. The procedure, abridged: as §1

Test [3] concerns the target T4, ENaC wt (Rattus norvegicus, UniProt P37089+P37090+P37091).
T4 sequence (P37089 1-698): T1 sequence (P37089 1-698 S589H) with H589S
T4 sequence (P37090 1-638): T1 sequence (P37090 1-638)
T4 sequence (P37091 1-650): T1 sequence (P37091 1-650)
In kind it is cell-based. The procedure, abridged: as §1

The target of the next test is T5, αS589N ENaC mutant (Rattus norvegicus, UniProt P37089+P37090+P37091, S589N).
T5 sequence (P37089 1-698 S589N): T1 sequence (P37089 1-698 S589H) with H589N
T5 sequence (P37090 1-638): T1 sequence (P37090 1-638)
T5 sequence (P37091 1-650): T1 sequence (P37091 1-650)
It counts as cell-based. The procedure, abridged:
as §1

Test [4] has as its target T4, ENaC wt. The test can be described thus: Effect of extracellular MTSEA on INa. It counts as cell-based. Conditions: 2-min extracellular application of 2.5 mM MTSEA. In outline:
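Two-electrode voltage clamp was run on Xenopus oocytes 16–48 h after injecting rat αβγ ENaC cRNAs (100 nl, 100 ng/μl total). INa was the current sensitive to 100 μM amiloride. Aqueous MTSEA stock was made fresh, kept on ice and diluted into bath immediately before use.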

Numbering of substitutions follows the chain as printed. Where two headings read alike, the source gives them in different places.

On to `N=C(N)NC(=O)c1nc(Cl)c(N)nc1N` [amiloride], for which, in test [1], the “block of ionic currents” value was “completely blocked”. The IC50 (in general, the point on the concentration scale where inhibition reaches its midpoint) at αS589H ENaC mutant was determined as 2800 ± 650 nM; against αS589D ENaC mutant, 100 ± 20 nM; against ENaC wt [3], 180 ± 80 nM; against αS589N ENaC mutant (IC50 for amiloride block of the NH4+ current, NH4+ current, n = 6–7) it was 190 ± 60 nM; at αS589N ENaC mutant (IC50 for amiloride block, Na+ as the main extracellular cation, n = 6–16), 440 ± 50 nM. The “increase of the IC50 for amiloride block (factor vs wt)” value on αS589H ENaC mutant (αS589H relative to ENaC wt) turned out to be 16. In addition, in test [2], the “decrease of channel affinity for amiloride” value was “two to three orders of magnitude”. For the same molecule, at αE598A ENaC mutant, the “amiloride block compared with wt” value is listed as “not different from wt”.
Take `CS(=O)(=O)SCCN` [MTSEA, aminoethyl methanethiosulfate]: the “ratio of INa after MTSEA application relative to the initial INa” value on ENaC wt [4] worked out at 0.77 ± 0.33.

These data come from article PMC2229513 (The Journal of General Physiology, 2001).
